Here are results for 11 compounds from ChEMBL document CHEMBL4270657, “Efficient synthesis of new phenanthridine Wnt/β-catenin signaling pathway agonists” (Eur J Med Chem, 2018).

In test [1] the test system is HEK293. Put plainly: Activation of Wnt/beta-catenin signaling pathway (unknown origin) expressed in HEK293 cells harboring pEGFP-C1/TOP Flash/LacZ at 5 to 20 uM in Wnt3a conditioned medium after 6 hrs by luciferase reporter gene assay. The test is classed as cell-based. To be noted: Homo sapiens. Put shortly: (§1)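 HEK293T cells in DMEM with 10% heat-inactivated FBS, 37°C, 5% CO2. Cells in 24-well plates were transfected with 250 ng plasmid per well (20 ng TOPFlash, 25 ng EGFP-C1, LacZ filler). 18 h later they were treated in Wnt3a CM or control CM for 6 h. Lysate GFP fluorescence was read first, then luciferase luminescence.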
(Reporter assays use an easily measured gene product as a stand-in for the process of interest.)

The test system of test [2] is HEK293. Put plainly: Activation of Wnt/beta-catenin signaling pathway (unknown origin) expressed in HEK293 cells harboring pEGFP-C1/TOP Flash/LacZ in Wnt3a conditioned medium after 6 hrs by luciferase reporter gene assay. To be noted: Homo sapiens. The class given is cell-based. Summed up:
as §1

For a further test, the target named is Axin-1 (Mus musculus) (UniProt O35625). Put plainly: Inhibition of HLY179 binding to mouse His6-tagged AXIN DAX domain expressed in Escherichia coli at 80 uM after 1 to 2 hrs by Western blot analysis. A general note: In western blotting, separated proteins are transferred to a membrane and probed.
Test [3] relates to HEK293. Put plainly: Activation of Wnt/beta-catenin signaling pathway (unknown origin) expressed in HEK293 cells harboring pEGFP-C1/TOP Flash/LacZ in Wnt3a conditioned medium assessed as increase in AXIN2 gene expression at 0.5 to 5 uM after 6 hrs by luciferase reporter gene assay. The class given is cell-based. The settings on record: Homo sapiens. Put shortly: (§2)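 HEK293T cells were treated with compound plus control or Wnt3a CM for 6 h. Total RNA was extracted with TRIzol and reverse-transcribed with oligo(dT) priming. Transcripts were quantified by PCR with target primers (DKK1 given) and GAPDH primers as reference.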

Test [4] deals with HEK293. Put plainly: Activation of Wnt/beta-catenin signaling pathway (unknown origin) expressed in HEK293 cells harboring pEGFP-C1/TOP Flash/LacZ in Wnt3a conditioned medium assessed as increase in DKK1 gene expression at 0.5 to 5 uM after 6 hrs by luciferase reporter gene assay. The test is classed as cell-based. The settings on record: Homo sapiens. Put shortly:
as §2

Each structure is given as a SMILES string. Active and inactive are the calls of the source. No cut-off for these calls is given here.

Sequence of Axin-1 (Mus musculus) (O35625 whole entry, the tested form may be a part): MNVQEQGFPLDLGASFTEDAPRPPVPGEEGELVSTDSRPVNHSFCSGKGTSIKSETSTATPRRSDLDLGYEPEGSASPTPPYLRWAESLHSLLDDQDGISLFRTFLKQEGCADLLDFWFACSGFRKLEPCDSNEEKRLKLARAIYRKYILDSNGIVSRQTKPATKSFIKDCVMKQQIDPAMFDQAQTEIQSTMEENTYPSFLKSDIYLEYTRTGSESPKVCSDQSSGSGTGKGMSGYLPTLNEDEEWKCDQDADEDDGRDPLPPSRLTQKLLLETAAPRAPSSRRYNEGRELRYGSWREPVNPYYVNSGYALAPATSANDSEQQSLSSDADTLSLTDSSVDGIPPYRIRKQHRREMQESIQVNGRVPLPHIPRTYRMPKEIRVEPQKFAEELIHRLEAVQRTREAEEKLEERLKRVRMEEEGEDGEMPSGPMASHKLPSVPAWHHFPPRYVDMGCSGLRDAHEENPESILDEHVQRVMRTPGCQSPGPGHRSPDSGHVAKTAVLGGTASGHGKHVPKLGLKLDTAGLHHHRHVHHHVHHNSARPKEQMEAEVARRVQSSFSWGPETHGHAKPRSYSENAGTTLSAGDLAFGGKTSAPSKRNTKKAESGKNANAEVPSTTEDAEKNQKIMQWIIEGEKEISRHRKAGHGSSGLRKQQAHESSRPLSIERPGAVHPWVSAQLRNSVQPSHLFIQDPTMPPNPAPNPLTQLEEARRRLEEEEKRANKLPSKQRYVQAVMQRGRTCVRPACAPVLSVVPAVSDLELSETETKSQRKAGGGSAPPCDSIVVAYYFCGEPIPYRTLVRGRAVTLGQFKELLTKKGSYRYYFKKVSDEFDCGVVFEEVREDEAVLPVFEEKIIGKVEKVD

`CCN1Cc2cc(OC)c(OC)cc2-c2cccc(C)c21`: in the test with HEK293 [1], the outcome was Active. The compound also gave a CD with HEK293 [2] of 5 µM.

Compound `CCN1Cc2cc(OCc3cc(C)nn3C)c(OCc3cc(C)nn3C)cc2-c2cccc(C)c21` had a CD in the test on HEK293 [2] of 0.15 µM. Further, the inhibition entry at Axin-1 (Mus musculus) was “Active”. Also, the outcome in the test on HEK293 [3] and in the test with HEK293 [4] was Active.

With `Cc1cc(COc2ccccc2)n(C)n1`, the result with HEK293 [1] was Active.

In the test on HEK293 [2], `CCN1Cc2cc(OCc3cccnc3)c(OCc3cccnc3)cc2-c2cccc(C)c21` had a CD of 5 µM. Further, the inhibition entry at Axin-1 (Mus musculus) is “Active”.

The compound `CCN1Cc2cc(OCc3cccnc3)ccc2-c2cccc(C)c21` registered a CD with HEK293 [2] of 1.5 µM.

On to `Cc1cc(COc2ccccc2)nn1C`, for which the outcome with HEK293 [1] was Active.

In the case of `COc1ccc2c(c1)CN(C)c1c(C)cccc1-2`, on Axin-1 (Mus musculus), the inhibition entry was “Active”.

On to `CCN1Cc2cc(OCc3cc(C)nn3C)ccc2-c2cccc(C)c21`, for which the CD in the test with HEK293 [2] came out at 0.5 µM. Moreover, the inhibition result on Axin-1 (Mus musculus) was “Active”.

On to `CCN1Cc2cc(OC)ccc2-c2cccc(C)c21`, for which the outcome in the test on HEK293 [1] was Active. At Axin-1 (Mus musculus), the inhibition entry was “Active”.

As to `c1ccc(OCc2cccnc2)cc1`, the outcome in the test on HEK293 [1] was Active.

On to `CCN1Cc2cc(OCc3cc(C)n(C)n3)ccc2-c2cccc(C)c21`, for which the CD in the test with HEK293 [2] stood at 3 µM. Also, the inhibition result on Axin-1 (Mus musculus) is “Active”. For the same compound, the outcome in the test on HEK293 [3] and in the test with HEK293 [4] was Active.
